Data from ChEMBL document CHEMBL3044632, “Synthesis, crystal structure, and biological activity of 4-methyl-1,2,3-thiadiazole-containing 1,2,4-triazolo[3,4-b][1,3,4]thiadiazoles” (J Agric Food Chem, 2010).
In brackets after ≈: the same amount, converted by molar mass. Activity calls are given as the source filed them. The calls are words filed in the database; no cut-off is given here.

Tests used:
Rhizoctonia solani [1] = assay: Fungicide activity against Rhizoctonia solani assessed as growth inhibition at 24 to 26 degC measured after 2 days; assay type: functional, organism-based; conditions: 48 h
[2] = tested on: Fusarium oxysporum f. sp. cucumerinum; assay: Fungicide activity against Fusarium oxysporum f. cucumerinum assessed as growth inhibition at 24 to 26 degC measured after 2 days; assay type: functional, organism-based; conditions: 48 h
Thanatephorus cucumeris [3] = assay: Fungicide activity against Thanatephorus cucumeris assessed as growth inhibition at 24 to 26 degC measured after 2 days; assay type: functional, organism-based; conditions: 48 h
Rhizoctonia solani [4] = assay: Fungicide activity against Rhizoctonia solani Kuhn assessed as growth inhibition at 50 ug/mL at 24 to 26 degC measured after 2 days; assay type: functional; conditions: 48 h, read-out: GI
Alternaria solani [5] = assay: Fungicide activity against Alternaria solani assessed as growth inhibition at 24 to 26 degC measured after 2 days; assay type: functional, organism-based; conditions: 48 h
Phytophthora infestans [6] = assay: Fungicide activity against Phytophthora infestans assessed as growth inhibition at 24 to 26 degC measured after 2 days; assay type: functional, organism-based; conditions: 48 h
Tobacco mosaic virus [7] = assay: Antiviral activity against Tobacco mosaic virus (TMV) infected leaves assessed as viral inhibition at 100 ug/mL at 25 degC for 72 hr; assay type: functional
Method in brief: (§1)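 Systemic acquired resistance induction was assayed in a tobacco–TMV system. The antivirus inhibition ratio was calculated from the average number of viral lesions on inoculated leaves, relative to the corresponding control.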

Mycosphaerella arachidis = assay: Fungicide activity against Mycosphaerella arachidis assessed as growth inhibition at 50 ug/mL at 24 to 26 degC measured after 2 days; assay type: functional; conditions: 48 h, read-out: GI
Thanatephorus cucumeris [8] = assay: Fungicide activity against Thanatephorus cucumeris assessed as growth inhibition at 50 ug/mL at 24 to 26 degC measured after 2 days; assay type: functional; conditions: 48 h, read-out: GI
Alternaria solani [9] = assay: Fungicide activity against Alternaria solani assessed as growth inhibition at 50 ug/mL at 24 to 26 degC measured after 2 days; assay type: functional; conditions: 48 h, read-out: GI
Macrophoma = assay: Fungicide activity against Macrophoma kuwatsukai assessed as growth inhibition at 24 to 26 degC measured after 2 days; assay type: functional, organism-based; conditions: 48 h
Fusarium oxysporum = assay: Fungicide activity against Fusarium oxysporum assessed as growth inhibition at 50 ug/mL at 24 to 26 degC measured after 2 days; assay type: functional; conditions: 48 h, read-out: GI
Tobacco mosaic virus [10] = assay: Antiviral activity against Tobacco mosaic virus (TMV) infected leaves assessed as viral inhibition at 500 ug/mL at 25 degC for 72 hr; assay type: functional; method in brief: as §1
Puccinia triticina = assay: Fungicide activity against Puccinia triticina assessed as growth inhibition at 50 ug/mL at 24 to 26 degC measured after 2 days; assay type: functional; conditions: 48 h, read-out: GI
Cercospora beticola = assay: Fungicide activity against Cercospora beticola assessed as growth inhibition at 50 ug/mL at 24 to 26 degC measured after 2 days; assay type: functional; conditions: 48 h, read-out: GI
[11] = tested on: Botryosphaeria berengeriana; assay: Fungicide activity against Botryosphaeria berengeriana assessed as growth inhibition at 50 ug/mL at 24 to 26 degC measured after 2 days; assay type: functional; conditions: 48 h, read-out: GI
Nicotiana tabacum [12] = assay: Phytotoxicity against Nicotiana tabacum (tobacco) plant at 50 to 500 ug/mL; assay type: organism-based; conditions: in vivo
Phytophthora infestans [13] = assay: Fungicide activity against Phytophthora infestans assessed as growth inhibition at 50 ug/mL at 24 to 26 degC measured after 2 days; assay type: functional; conditions: 48 h, read-out: GI
Colletotrichum lagenaria = assay: Fungicide activity against Colletotrichum lagenaria assessed as growth inhibition at 50 ug/mL at 24 to 26 degC measured after 2 days; assay type: functional; conditions: 48 h, read-out: GI
Nicotiana tabacum [14] = assay: Induction of systemic acquired resistance in Nicotiana tabacum (tobacco) mosaic virus infected Nicotiana tabacum (tobacco) plant at 100 ug/mL at 25 degC for 72 hr; assay type: functional
Method in brief: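 Tobacco–TMV system used to assess induced resistance. The antiviral inhibition ratio was calculated from the mean number of viral lesions on inoculated leaves, relative to the matching control.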

Tobacco mosaic virus [15] = assay: Antiviral activity against Tobacco mosaic virus (TMV) infected leaves assessed as viral inhibition at 50 ug/mL at 25 degC for 72 hr; assay type: functional; method in brief: as §1

| SMILES | inhibition of growth at 50 µg/mL (Rhizoctonia solani [4]) [%] | inhibition at 100 µg/mL (Tobacco mosaic virus [7]) [%] | inhibition of growth at 50 µg/mL (Mycosphaerella arachidis) [%] | inhibition of growth at 50 µg/mL (Thanatephorus cucumeris [8]) [%] | inhibition of growth at 50 µg/mL (Alternaria solani [9]) [%] | inhibition of growth at 50 µg/mL (Fusarium oxysporum) [%] | inhibition at 500 µg/mL (Tobacco mosaic virus [10]) [%] | inhibition of growth at 50 µg/mL (Puccinia triticina) [%] | inhibition of growth at 50 µg/mL (Cercospora beticola) [%] | inhibition of growth at 50 µg/mL [11] [%] | Activity (Nicotiana tabacum [12]) | inhibition of growth at 50 µg/mL (Phytophthora infestans [13]) [%] | inhibition of growth at 50 µg/mL (Colletotrichum lagenaria) [%] | Activity (Nicotiana tabacum [14]) | inhibition at 50 µg/mL (Tobacco mosaic virus [15]) [%] | further results |
| --- | --- | --- | --- | --- | --- | --- | --- | --- | --- | --- | --- | --- | --- | --- | --- | --- |
| Cc1nnsc1C1=NNC2SC(C(Cl)(Cl)Cl)=NN12 (configuration not stated) | 83.3 | 33.3 | 63.6 | 84.8 | 66.7 | 75 | 27.8 | 78.9 | 71.4 | 83.9 | Toxic | 70.7 | 64.7 |  |  | EC50 (Rhizoctonia solani [1]): 4.1 µg/mL (≈ 11.9 µM); EC50 [2]: 11.2 µg/mL (≈ 32.6 µM); EC50 (Thanatephorus cucumeris [3]): 2.5 µg/mL (≈ 7.27 µM); EC50 (Alternaria solani [5]): 14.6 µg/mL (≈ 42.5 µM); EC50 (Phytophthora infestans [6]): 12.5 µg/mL (≈ 36.4 µM); EC50 (Macrophoma): 6.4 µg/mL (≈ 18.6 µM) |
| NC(=O)c1ncn([C@@H]2O[C@H](CO)[C@@H](O)[C@H]2O)n1 [RIBAVIRIN] |  | 21.6 |  |  |  |  | 37.9 |  |  |  |  |  |  | inactive | 16.7 |  |
| Cc1nnsc1C1=NNC2SC(c3cccc([N+](=O)[O-])c3)=NN12 (configuration not stated) | 11.1 | 44.4 | 7.7 | 25 | 9.5 | 47.2 | 44.4 | 10 | 0 | 12.8 | Toxic | 54.8 | 0 |  |  |  |
| Cc1ccc(NC(=O)c2snnc2C)cc1Cl [TIADINIL] |  | 36.6 |  |  |  |  |  |  |  |  |  |  |  | 48.92% |  |  |
| CCc1cc(C2=NN3C(c4snnc4C)=NNC3S2)nn1C (configuration not stated) | 19.4 |  | 7.7 | 30.4 | 9.5 | 47.2 |  | 10 | 0 | 12.8 | Toxic | 4.8 | 0 |  | 34.8 |  |
| Cc1nnsc1C1=NNC2SC(c3ccccc3OC(F)(F)F)=NN12 (configuration not stated) | 5.6 |  | 7.7 | 35.7 | 4.8 | 86 |  | 0 | 0 | 15.4 | Toxic | 0 | 45.5 |  | 25 |  |
